Assay results as given in ChEMBL document CHEMBL3580581, “Bisabolane Sesquiterpenoids from the Plant Endophytic Fungus Paraconiothyrium brasiliense” (J Nat Prod, 2015).
Activity calls are given as the source filed them. No cut-off for these calls is given here.

Assays:
[1] = Cytotoxicity against human CNE1-LMP1 cells assessed as reduction in cell viability by MTS assay; format: functional, cell-based
In short: (§1)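 MTS viability assay. Cells were seeded at 5 × 10^3 per well for 24 h, then exposed to serial dilutions (5, 10, 15, 20, and 50 μM) in medium with 10% FBS and grown for the indicated duration. Controls got DMSO. MTS was added for 1 h at 37 °C and absorbance read at 490 nm. Results are % of control, with IC50 calculated.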

[2] = Cytotoxicity against human MGC cells assessed as reduction in cell viability by MTS assay; format: functional, cell-based; in short: as §1
[3] = Cytotoxicity against human EC109 cells assessed as reduction in cell viability by MTS assay; format: functional, cell-based; conditions: ECa-109; in short: as §1
[4] = Cytotoxicity against human PANC1 cells assessed as reduction in cell viability by MTS assay; format: functional, cell-based; conditions: PANC-1; in short: as §1
[5] = Cytotoxicity against human Hep3B2 cells assessed as reduction in cell viability by MTS assay; format: functional, cell-based, Hep 3B2; conditions: Hep3B; in short: as §1
[6] = Cytotoxicity against mouse NIH/3T3 cells assessed as reduction in cell viability by MTS assay; format: cell-based; conditions: NIH3T3; in short: as §1
A549 [7] = assay: Cytotoxicity against human A549 cells assessed as reduction in cell viability at 50 uM by MTS assay; format: functional, cell-based; in short: as §1
CNE1-LMP1 = assay: Cytotoxicity against human CNE1-LMP1 cells assessed as reduction in cell viability at 50 uM by MTS assay; format: functional, cell-based; in short: as §1
A-375 [8] = assay: Cytotoxicity against human A375 cells assessed as reduction in cell viability at 50 uM by MTS assay; format: functional, cell-based; in short: as §1
MCF7 [9] = assay: Cytotoxicity against human MCF7 cells assessed as reduction in cell viability at 50 uM by MTS assay; format: functional, cell-based; in short: as §1
MGC = assay: Cytotoxicity against human MGC cells assessed as reduction in cell viability at 50 uM by MTS assay; format: functional, cell-based; in short: as §1
ECa-109 = assay: Cytotoxicity against human EC109 cells assessed as reduction in cell viability at 50 uM by MTS assay; format: functional, cell-based; in short: as §1
PANC-1 = assay: Cytotoxicity against human PANC1 cells assessed as reduction in cell viability at 50 uM by MTS assay; format: functional, cell-based; in short: as §1
Hep 3B2 = assay: Cytotoxicity against human Hep3B2 cells assessed as reduction in cell viability at 50 uM by MTS assay; format: functional, cell-based; in short: as §1
HaCaT [10] = assay: Cytotoxicity against human HaCaT cells assessed as reduction in cell viability at 50 uM by MTS assay; format: cell-based; in short: as §1
[11] = Cytotoxicity against mouse NIH/3T3 cells assessed as reduction in cell viability at 50 uM by MTS assay; format: cell-based; conditions: nih3t3, 50 µM; in short: as §1
A549 [12] = assay: Cytotoxicity against human A549 cells assessed as reduction in cell viability by MTS assay; format: functional, cell-based; in short: as §1
A-375 [13] = assay: Cytotoxicity against human A375 cells assessed as reduction in cell viability by MTS assay; format: functional, cell-based; in short: as §1
MCF7 [14] = assay: Cytotoxicity against human MCF7 cells assessed as reduction in cell viability by MTS assay; format: functional, cell-based
HaCaT [15] = assay: Cytotoxicity against human HaCaT cells assessed as reduction in cell viability by MTS assay; format: cell-based; in short: as §1
MCF7 [16] = assay: Reduction in glucose uptake in human MCF7 cells assessed per 10^5 cells at 20 uM incubated for 12 hrs (reference value: 5.6 nM/hr/10^5 cells); format: functional
In short: (§2)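 Cells were seeded and after 24 h switched to fresh medium with 10% FBS, with or without 20 μM compound. After 12 h, supernatant glucose and lactate were measured on an automatic biochemistry analyzer. Cell numbers were counted in parallel by MTS. Rates (nmol/h/10^5 cells) were computed as the difference from blank medium divided by 12 h and by cell number. LY294002 served as positive control.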

MCF7 [17] = assay: Reduction in lactate secretion in human MCF7 cells assessed per 10^5 cells at 20 uM incubated for 12 hrs; format: functional; in short: as §2
HaCaT [18] = assay: Toxicity in human HaCaT cells assessed as reduction in glucose uptake per 10^5 cells at 20 uM incubated for 12 hrs; format: cell-based; in short: as §2
HaCaT [19] = assay: Toxicity in human HaCaT cells assessed as reduction in lactate secretion per 10^5 cells at 20 uM incubated for 12 hrs; format: cell-based; in short: as §2
MCF7 [20] = assay: Reduction in ATP generation in human MCF7 cells at 20 uM incubated for 12 and 24 hrs; format: functional, cell-based
In short: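 MCF-7 cells were exposed to 20 μM for 2, 4, 6, 8, 12 and 24 h. ATP was measured with a commercial kit, quantified against an ATP standard curve and expressed as % of the control group.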

MCF7 [21] = assay: Reduction in hexokinase-2 protein expression in human MCF7 cells by SDS-PAGE and Western blotting method; format: functional, cell-based; conditions: TDE = time-dependent effect
In short: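 MCF-7 cells were treated for 1, 3, 6, 12, 24 and 48 h and lysed in cold buffer. 50 μg protein was run on 10% SDS-PAGE and transferred to nitrocellulose. Membranes were probed with anti-HK2 primary antibody at 4 °C overnight, then HRP secondary for 1 h at room temperature, with ECL detection. α-Tubulin was the internal control.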

SMILES | Activity (A549 [7]) | Activity (CNE1-LMP1) | Activity (A-375 [8]) | Activity (MCF7 [9]) | Activity (MGC) | Activity (ECa-109) | Activity (PANC-1) | Activity (Hep 3B2) | Activity (HaCaT [10]) | Activity [11] | further results
CC(=O)O[C@H]1C(=O)[C@@]2(C)[C@H]([C@H](OC(=O)c3ccccc3)[C@]3(O)C[C@H](OC(=O)[C@H](O)[C@@H](NC(=O)c4ccccc4)c4ccccc4)C(C)=C1C3(C)C)[C@]1(OC(C)=O)CO[C@@H]1C[C@@H]2O [PACLITAXEL] |  |  |  |  |  |  |  |  |  |  | IC50 [1]: 0.0042 µM; IC50 [2]: 0.0064 µM; IC50 [3]: 0.14 µM; IC50 [4]: 0.0011 µM; IC50 [5]: 0.016 nM; IC50 [6]: 4.2 µM
C=C1CCC(C2=C/C(=C/C(C)C(N)=O)OC2=O)CC1 (racemic) | inactive | inactive | inactive | inactive | inactive | inactive | inactive | inactive | Non-toxic | Non-toxic | 
C=C1CCC(c2coc(/C=C(\C)C(N)=O)c2)CC1 |  |  |  |  |  |  |  |  |  |  | IC50 (A549 [12]): > 50 µM; IC50 [1]: > 50 µM; IC50 (A-375 [13]): > 50 µM; IC50 (MCF7 [14]): 8.4 µM; IC50 [2]: 14.7 µM; IC50 [3]: > 50 µM; IC50 [4]: > 50 µM; IC50 [5]: > 50000 nM; IC50 (HaCaT [15]): > 50 µM; IC50 [6]: > 50 µM; Activity (MCF7 [16]): 4.2 nM/h; Activity (MCF7 [17]): 0.5 nM/h; Activity (HaCaT [18]): Non-toxic; Activity (HaCaT [19]): Non-toxic; inhibition (MCF7 [20]): Active; inhibition (MCF7 [21]): tde
C/C(=C\c1cc([C@H]2CC[C@@](O)(CO)CC2)co1)C(N)=O | inactive | inactive | inactive | inactive | inactive | inactive | inactive | inactive | Non-toxic | Non-toxic | 
CC(=O)OC[C@]1(O)CC[C@H](C2=C/C(=C/C(C)C(N)=O)OC2=O)CC1 (mixture of isomers) | inactive | inactive | inactive | inactive | inactive | inactive | inactive | inactive | Non-toxic | Non-toxic | 
C=C1CCC(C2=C/C(=C\C(C)C(N)=O)OC2=O)CC1 (racemic) | inactive | inactive | inactive | inactive | inactive | inactive | inactive | inactive | Non-toxic | Non-toxic | 
CC(/C=C1/C=C([C@H]2CC[C@@](O)(CO)CC2)C(=O)O1)C(N)=O (mixture of isomers) | inactive | inactive | inactive | inactive | inactive | inactive | inactive | inactive | Non-toxic | Non-toxic | 
